Structures are written as SMILES. Some results are limits rather than exact numbers.

Usually IC50 stands for the concentration that gives 50% inhibition. High values mean weaker potency, low ones greater potency. Broadly, the Ki is the dissociation constant of the complex between target and ligand, obtained from inhibition or displacement. A low value points to tighter binding.

Experiment [1] has as its system Rattus norvegicus. Briefly: Short-acting anaesthetic activity in Sprague-Dawley rat assessed as dose causing loss of righting reflex at 20 mg/kg/min followed by dose reduction to 6.7 mg/kg/min dosed via infusion. The class given is functional. The essentials: (§1)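 Rats (230 to 320g) restrained; drug at 10mg/ml infused via marginal tail vein cannula by syringe driver at 20 mg/kg/min until loss of righting reflex and PWR=1. Rate then cut to 6.7 mg/kg/min and titrated up-and-down for 10 min. PWR scored each minute by 1 s firm digital pressure on forepaw. Three rats per study, ketamine as within-group control, randomised order, ≥4 h between runs.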

For the next experiment, the target named is Glutamate NMDA receptor. Briefly: Displacement of [3H] MK-801 from NMDA glutamate ion channel in Wistar rat brain membranes (minus cerebellum) after 3 hrs by scintillation counting analysis. The class given is cell membranes. The essentials: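 Radioligand binding in Wistar rat brain (minus cerebellum) preparations with MK-801 as ligand.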
Experiment [2] concerns Rattus norvegicus. The experiment in a line: Analgesic activity in Sprague-Dawley rat assessed as minimal dose for loss of pedal withdrawal reflex at 20 mg/kg/min followed by dose reduction to 6.7 mg/kg/min dosed via infusion. The class given is functional. The following applies: read-out: MED. The essentials:
as §1

Experiment [3] relates to Rattus norvegicus. The experiment in a line: Short-acting anaesthetic activity in Sprague-Dawley rat assessed as time for return of righting reflex after infusion stopped at 20 mg/kg/min followed by dose reduction to 6.7 mg/kg/min dosed via infusion. The class given is functional. The essentials: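 Rats (230 to 320g) given tail-vein infusion of drug at 10mg/ml, 20 mg/kg/min until LORR and PWR=1, then 6.7 mg/kg/min titrated up-and-down to hold dorsal recumbency and PWR=1 to 10 min before stopping. Time from cessation to return of righting reflex recorded. Three rats per study, ketamine as own control, randomised order, ≥4 h recovery.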

Experiment [4] concerns the target Glutamate [NMDA] receptor. The experiment in a line: Binding affinity to NMDA receptor (unknown origin). The class given is protein-complex assay, Homo sapiens. The essentials: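 Radioligand binding on Wistar rat brain (minus cerebellum) preparations, MK-801 as ligand, in 5 mM Tris-acetate buffer pH 7.4, 3 h at 25°C; IC50 in µM.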

With `CC(C)OC(=O)CCNC1(c2ccccc2Cl)CCCCC1=O` (stereo not drawn), the EC in the experiment on Rattus norvegicus [1] turned out to be 33 mg/kg. The IC50 on Glutamate NMDA receptor worked out at 134 µM. Further, the minimal effective dose with Rattus norvegicus [2] worked out at 37 mg/kg. For the same molecule, the Time with Rattus norvegicus [3] is 83 s.
Consider `COCCOC(=O)CCCCNC1(c2ccccc2Cl)CCCCC1=O` (stereo not drawn), for which, in the experiment with Rattus norvegicus [1], the EC was >200 mg/kg. Besides, the IC50 at Glutamate NMDA receptor came out at 19 µM. Further, the minimal effective dose in the experiment on Rattus norvegicus [2] was > 200 mg/kg.
Take `CN(C)C(=O)CCNC1(c2ccccc2Cl)CCCCC1=O` (stereo not drawn): the EC with Rattus norvegicus [1] is 110 mg/kg. At Glutamate NMDA receptor, this molecule gave an IC50 of 416 µM. For the same molecule, in the experiment with Rattus norvegicus [2], the minimal effective dose was 113 mg/kg. For the same molecule, the Time in the experiment on Rattus norvegicus [3] amounted to 623 s.
In the case of `CN(C)C(=O)CCCCNC1(c2ccccc2Cl)CCCCC1=O` (stereo not drawn), the EC with Rattus norvegicus [1] is >200 mg/kg. Also, the IC50 on Glutamate NMDA receptor was > 1000 µM. For the same molecule, in the experiment with Rattus norvegicus [2], the minimal effective dose was > 200 mg/kg.
For the molecule `CCOC(=O)C(C)CCCNC1(c2ccccc2Cl)CCCCC1=O` (stereo not drawn), the EC in the experiment on Rattus norvegicus [1] was determined as 50 mg/kg. At Glutamate NMDA receptor, the IC50 was 107 µM. The minimal effective dose with Rattus norvegicus [2] was found to be 55 mg/kg. The Time in the experiment on Rattus norvegicus [3] is listed as 260 s.
Regarding `COC(=O)CCCCCNC1(c2ccccc2Cl)CCCCC1=O` (stereo not drawn), the EC in the experiment with Rattus norvegicus [1] was >200 mg/kg. For the same molecule, at Glutamate NMDA receptor, the IC50 came out at 44 µM. In addition, the minimal effective dose in the experiment on Rattus norvegicus [2] was > 200 mg/kg.
For `COC(=O)CCCCNC1(c2ccccc2Cl)CCCCC1=O` (stereo not drawn), the EC in the experiment with Rattus norvegicus [1] was 34 mg/kg. The molecule further displayed an IC50 on Glutamate NMDA receptor of 3 µM. In addition, in the experiment on Rattus norvegicus [2], the minimal effective dose amounted to 44 mg/kg. Moreover, in the experiment on Rattus norvegicus [3], the Time was found to be 99 s.
Turning to `CCOC(=O)CCOCCNC1(c2ccccc2Cl)CCCCC1=O` (stereo not drawn), in the experiment on Rattus norvegicus [1], the EC is >200 mg/kg. Further, on Glutamate NMDA receptor, the IC50 was determined as 87 µM. Also, the minimal effective dose with Rattus norvegicus [2] was > 200 mg/kg.
With `COC(=O)C(C)(C)CCCNC1(c2ccccc2Cl)CCCCC1=O` (stereo not drawn), the EC in the experiment with Rattus norvegicus [1] amounted to 52 mg/kg. For the same molecule, at Glutamate NMDA receptor, the IC50 stood at 125 µM. Also, the minimal effective dose with Rattus norvegicus [2] is > 200 mg/kg. For the same molecule, the Time with Rattus norvegicus [3] was 580 s.
Consider `COC(=O)CCCCCCNC1(c2ccccc2Cl)CCCCC1=O` (stereo not drawn), for which the EC in the experiment on Rattus norvegicus [1] was >200 mg/kg. In addition, the IC50 on Glutamate NMDA receptor came out at 51 µM. Moreover, the minimal effective dose in the experiment with Rattus norvegicus [2] is > 200 mg/kg.
The matching figures for `CCS(=O)(=O)CCNC1(c2ccccc2Cl)CCCCC1=O` (stereo not drawn): >200 mg/kg, > 1000 µM and > 200 mg/kg.
`CC(C)NC(=O)CCNC1(c2ccccc2Cl)CCCCC1=O` (stereo not drawn): the EC in the experiment on Rattus norvegicus [1] worked out at 82 mg/kg. At Glutamate NMDA receptor, this molecule showed an IC50 of 58 µM. Besides, in the experiment with Rattus norvegicus [2], the minimal effective dose was > 200 mg/kg. The Time with Rattus norvegicus [3] is listed as 82 s.
With `COC(=O)COCCNC1(c2ccccc2Cl)CCCCC1=O` (stereo not drawn), the EC with Rattus norvegicus [1] was >200 mg/kg. Moreover, the IC50 at Glutamate NMDA receptor is 13 µM. In the experiment with Rattus norvegicus [2], the minimal effective dose is > 200 mg/kg.
For `CC(C)OC(=O)CNC1(c2ccccc2Cl)CCCCC1=O` (stereo not drawn) the same measures were >200 mg/kg, 45 µM and > 200 mg/kg.
For `CNC(=O)CCNC1(c2ccccc2Cl)CCCCC1=O` (stereo not drawn), in the experiment on Rattus norvegicus [1], the EC worked out at 58 mg/kg. The same molecule displayed an IC50 on Glutamate NMDA receptor of 73 µM. The minimal effective dose with Rattus norvegicus [2] was > 200 mg/kg. Moreover, the Time in the experiment with Rattus norvegicus [3] turned out to be 85 s.
`CNC(=O)CCCCNC1(c2ccccc2Cl)CCCCC1=O` (stereo not drawn): the EC with Rattus norvegicus [1] came to 83 mg/kg. This molecule returned an IC50 on Glutamate NMDA receptor of 77 µM. The minimal effective dose in the experiment on Rattus norvegicus [2] is > 200 mg/kg. For the same molecule, in the experiment with Rattus norvegicus [3], the Time amounted to 125 s.
For `CCNC(=O)CCNC1(c2ccccc2Cl)CCCCC1=O` (stereo not drawn) the same measures were 112 mg/kg, 935 µM, 139 mg/kg and 237 s.
Turning to `NC(=O)CCNC1(c2ccccc2Cl)CCCCC1=O` (stereo not drawn), the EC in the experiment on Rattus norvegicus [1] was >200 mg/kg. On Glutamate NMDA receptor, this molecule yielded an IC50 of 500 µM. Further, the minimal effective dose in the experiment with Rattus norvegicus [2] was > 200 mg/kg.
`O=C1CCCCC1(NCCCN1CCCCC1)c1ccccc1Cl` (stereo not drawn): the EC with Rattus norvegicus [1] was 67 mg/kg. The IC50 on Glutamate NMDA receptor turned out to be 41 µM. In addition, the minimal effective dose in the experiment on Rattus norvegicus [2] was determined as 130 mg/kg. Further, in the experiment on Rattus norvegicus [3], the Time was 556 s.
With `COC(=O)CNC1(c2ccccc2Cl)CCCCC1=O` (stereo not drawn), the EC with Rattus norvegicus [1] was >200 mg/kg. At Glutamate NMDA receptor, this molecule returned an IC50 of 308 µM. For the same molecule, the minimal effective dose in the experiment with Rattus norvegicus [2] was > 200 mg/kg.
On to `O=C(CCNC1(c2ccccc2Cl)CCCCC1=O)Oc1ccccc1` (stereo not drawn), for which the EC in the experiment with Rattus norvegicus [1] was >200 mg/kg. The IC50 on Glutamate NMDA receptor turned out to be 73 µM. For the same molecule, in the experiment on Rattus norvegicus [2], the minimal effective dose was > 200 mg/kg.
In the case of `CNC1(c2ccccc2Cl)CCCCC1=O` (stereo not drawn) [KETAMINE], the EC in the experiment with Rattus norvegicus [1] amounted to 23 mg/kg. In addition, the affinity in experiment [4] corresponds to a Ki of 1.9 µM. For the same molecule, the IC50 on Glutamate NMDA receptor amounted to 0.7 µM. Moreover, the minimal effective dose with Rattus norvegicus [2] was determined as 28 mg/kg. Moreover, the Time with Rattus norvegicus [3] is recorded as 1075 s.
